Experiments:
[1] = system: Trichophyton rubrum; assay: In vitro antifungal activity against Trichophyton rubrum; assay type: functional
Method in brief: (§1)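 Fungal growth-inhibition screen (Godefroi method) against dermatophytes, yeasts, moulds and other fungi. The value is the lowest concentration (µg/mL) giving total inhibition of growth, tested up to 100 µg/mL.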

[2] = In vivo activity against microsporosis guinea pig, measured as the ratio of animals cured/animals infected (C/I) at dose 10 mg/kg; C/I = 2/2; assay type: functional
[3] = In vivo activity against microsporosis guinea pig, measured as the ratio of animals cured/animals infected (C/I) at dose 1.25 mg/kg; C/I = 3/6; assay type: functional
[4] = In vivo activity against vaginal candidoses in rats, measured as the ratio of animals cured/animals infected (C/I) at dose 2.5 mg/kg; C/I = 7/10; assay type: functional
[5] = system: Trichophyton benhamiae; assay: In vitro antifungal activity against Trichophyton mentagrophytes; assay type: functional, Arthroderma benhamiae; method in brief: as §1
[6] = In vitro antifungal activity against Mucor sp; assay type: functional; method in brief: as §1
[7] = system: Aspergillus fumigatus; assay: In vitro antifungal activity against Aspergillus fumigatus; assay type: functional; method in brief: as §1
[8] = In vivo activity against microsporosis guinea pig, measured as the ratio of animals cured/animals infected (C/I) at dose 2.5 mg/kg; C/I = 5/8; assay type: functional
[9] = In vivo activity against vaginal candidoses in rats, measured as the ratio of animals cured/animals infected (C/I) at dose 1.25 mg/kg; C/I = 7/10; assay type: functional
[10] = In vivo activity against vaginal candidoses in rats, measured as the ratio of animals cured/animals infected (C/I) at dose 0.63 mg/kg; C/I = 4/10; assay type: functional
[11] = system: Phialophora verrucosa; assay: In vitro antifungal activity against Phialophora verrucosa; assay type: functional; method in brief: as §1
[12] = system: Cryptococcus neoformans; assay: In vitro antifungal activity against Cryptococcus neoformans; assay type: functional; method in brief: as §1
[13] = system: Candida tropicalis; assay: In vitro antifungal activity against Candida tropicalis; assay type: functional; method in brief: as §1
[14] = system: Sporothrix schenckii; assay: In vitro antifungal activity against Sporothrix schenck ii; assay type: functional; method in brief: as §1
[15] = system: Candida albicans; assay: In vitro antifungal activity against Candida albicans; assay type: functional; method in brief: as §1
[16] = system: Microsporum canis; assay: In vitro antifungal activity against Microsporum canis; assay type: functional; method in brief: as §1
[17] = system: Saprolegnia; assay: In vitro antifungal activity against Saprolegnia sp; assay type: functional; method in brief: as §1
[18] = In vivo activity against vaginal candidoses in rats, measured as the ratio of animals cured/animals infected (C/I) at dose 2.5 mg/kg; C/I = 2/4; assay type: functional
[19] = In vivo activity against microsporosis guinea pig, measured as the ratio of animals cured/animals infected (C/I) at dose 2.5 mg/kg; C/I = 0/2; assay type: functional
[20] = In vivo activity against vaginal candidoses in rats, measured as the ratio of animals cured/animals infected (C/I) at dose 2.5 mg/kg; C/I = 9/10; assay type: functional
[21] = In vivo activity against vaginal candidoses in rats, measured as the ratio of animals cured/animals infected (C/I) at dose 1.25 mg/kg; C/I = 1/4; assay type: functional
[22] = In vivo activity against microsporosis guinea pig, measured as the ratio of animals cured/animals infected (C/I) at dose 10 mg/kg; C/I = 0/4; assay type: functional
[23] = In vivo activity against vaginal candidoses in rats, measured as the ratio of animals cured/animals infected (C/I) at dose 0.63 mg/kg; C/I = 1/6; assay type: functional
[24] = In vivo activity against microsporosis guinea pig, measured as the ratio of animals cured/animals infected (C/I) at dose 10 mg/kg; C/I = 1/4; assay type: functional
[25] = In vivo activity against vaginal candidoses in rats, measured as the ratio of animals cured/animals infected (C/I) at dose 2.5 mg/kg; C/I = 1/2; assay type: functional
[26] = In vivo activity against microsporosis guinea pig, measured as the ratio of animals cured/animals infected (C/I) at dose 10 mg/kg; C/I = 1/8; assay type: functional
[27] = system: Rattus norvegicus; assay: In vivo activity against vaginal candidoses in rats, measured as the ratio of animals cured/animals infected (C/I) at dose 1.25 mg/kg; C/I = 5/6; assay type: functional
[28] = In vivo activity against vaginal candidoses in rats, measured as the ratio of animals cured/animals infected (C/I) at dose 10 mg/kg; C/I = 2/2; assay type: functional
[29] = In vivo activity against vaginal candidoses in rats, measured as the ratio of animals cured/animals infected (C/I) at dose 0.63 mg/kg; C/I = 4/8; assay type: functional
[30] = In vivo activity against microsporosis guinea pig, measured as the ratio of animals cured/animals infected (C/I) at dose 1.25 mg/kg; C/I = 0/2; assay type: functional
[31] = In vivo activity against vaginal candidoses in rats, measured as the ratio of animals cured/animals infected (C/I) at dose 2.5 mg/kg; C/I = 4/6; assay type: functional
[32] = In vivo activity against vaginal candidoses in rats, measured as the ratio of animals cured/animals infected (C/I) at dose 10 mg/kg; C/I = 1/2; assay type: functional
[33] = In vivo activity against microsporosis guinea pig, measured as the ratio of animals cured/animals infected (C/I) at dose 20 mg/kg; C/I = 0/2; assay type: functional
[34] = In vivo activity against vaginal candidoses in rats, measured as the ratio of animals cured/animals infected (C/I) at dose 2.5 mg/kg; 0/2; assay type: functional
[35] = In vivo activity against microsporosis guinea pig, measured as the ratio of animals cured/animals infected (C/I) at dose 20 mg/kg; 0/2; assay type: functional
[36] = In vivo activity against vaginal candidoses in rats, measured as the ratio of animals cured/animals infected (C/I) at dose 10 mg/kg; 1/2; assay type: functional
[37] = In vivo activity against vaginal candidoses in rats, measured as the ratio of animals cured/animals infected (C/I) at dose 1.25 mg/kg; C/I = 1/6; assay type: functional
[38] = In vivo activity against vaginal candidoses in rats, measured as the ratio of animals cured/animals infected (C/I) at dose 2.5 mg/kg; C/I = 4/8; assay type: functional
[39] = In vivo activity against microsporosis guinea pig, measured as the ratio of animals cured/animals infected (C/I) at dose 2.5 mg/kg; C/I = 0/6; assay type: functional
[40] = In vivo activity against microsporosis guinea pig, measured as the ratio of animals cured/animals infected (C/I) at dose 10 mg/kg; C/I = 4/6; assay type: functional
[41] = In vivo activity against vaginal candidoses in rats, measured as the ratio of animals cured/animals infected (C/I) at dose 0.63 mg/kg; C/I = 0/4; assay type: functional
[42] = In vivo activity against vaginal candidoses in rats, measured as the ratio of animals cured/animals infected (C/I) at dose 2.5 mg/kg; C/I = 2/2; assay type: functional
[43] = In vivo activity against vaginal candidoses in rats, measured as the ratio of animals cured/animals infected (C/I) at dose 0.63 mg/kg; C/I = 0/2; assay type: functional
[44] = In vivo activity against vaginal candidoses in rats, measured as the ratio of animals cured/animals infected (C/I) at dose 2.5 mg/kg; C/I = 1/4; assay type: functional

Compound	Inhibition [1] [µg/mL]	C/I ratio [2]	Inhibition [5] [µg/mL]	Inhibition [6] [µg/mL]	Inhibition [7] [µg/mL]	Inhibition [11] [µg/mL]	Inhibition [12] [µg/mL]	Inhibition [13] [µg/mL]	Inhibition [14] [µg/mL]	Inhibition [15] [µg/mL]	Inhibition [16] [µg/mL]	Inhibition [17] [µg/mL]	C/I ratio [19]	other results
CC(C)Cn1ncn(-c2ccc(N3CCN(c4ccc(OC[C@@H]5COC(Cn6cncn6)(c6ccc(Cl)cc6Cl)O5)cc4)CC3)cc2)c1=O (stereo not given in full)	10	2	10	>100	>100	>100	100	10	>100	100	>100	>100		C/I ratio [3]: 0.5; C/I ratio [4]: 0.7; C/I ratio [8]: 0.625; C/I ratio [9]: 0.7; C/I ratio [10]: 0.4
Cc1nn(CC(C)C)c(=O)n1-c1ccc(N2CCN(c3ccc(OC[C@@H]4COC(Cn5ccnc5)(c5ccc(Cl)cc5Cl)O4)cc3)CC2)cc1 (stereo not given in full)	100	2	100	>100	>100	>100	100	100	>100	>100	>100	>100	0	C/I ratio [18]: 0.5
CCn1nc(C)n(-c2ccc(N3CCN(c4ccc(OC[C@@H]5COC(Cn6cncn6)(c6ccc(Cl)cc6Cl)O5)cc4)CC3)cc2)c1=O (stereo not given in full)	>100		>100	>100	>100	>100	>100	>100	>100	>100	>100	>100		C/I ratio [20]: 9; C/I ratio [21]: 1; C/I ratio [22]: 0; C/I ratio [23]: 1
CCCn1nc(CC)n(-c2ccc(N3CCN(c4ccc(OC[C@@H]5COC(Cn6ccnc6)(c6ccc(Cl)cc6Cl)O5)cc4)CC3)cc2)c1=O (stereo not given in full)	100		10	>100	>100	>100	>100	10	>100	100	>100	>100		C/I ratio [24]: 1; C/I ratio [25]: 1
Cn1ncn(-c2ccc(N3CCN(c4ccc(OC[C@@H]5COC(Cn6cncn6)(c6ccc(Cl)cc6Cl)O5)cc4)CC3)cc2)c1=O (stereo not given in full)	10		1	>100	>100	100	100	10	>100	100	>100	>100	0	C/I ratio [26]: 1; C/I ratio [27]: 5; C/I ratio [28]: 1; C/I ratio [29]: 0.5; C/I ratio [30]: 0; C/I ratio [31]: 4
Cc1nn(C)c(=O)n1-c1ccc(N2CCN(c3ccc(OC[C@@H]4COC(Cn5cncn5)(c5ccc(Cl)cc5Cl)O4)cc3)CC2)cc1 (stereo not given in full)	>100		>100	>100	>100	>100	>100	>100	>100	>100	>100	>100		C/I ratio [25]: 1; C/I ratio [32]: 1; C/I ratio [33]: 0
CC(=O)N1CCN(c2ccc(OC[C@@H]3COC(Cn4cncn4)(c4ccc(Cl)cc4Cl)O3)cc2)CC1 (stereo not given in full)											100			C/I ratio [34]: 0; C/I ratio [35]: 0; C/I ratio [36]: 1
CCCCn1nc(C)n(-c2ccc(N3CCN(c4ccc(OC[C@@H]5COC(Cn6ccnc6)(c6ccc(Cl)cc6Cl)O5)cc4)CC3)cc2)c1=O (stereo not given in full)	10		10	>100	>100	>100	100	1	>100	100	>100	>100		C/I ratio [37]: 1; C/I ratio [38]: 0.5; C/I ratio [30]: 0; C/I ratio [39]: 0; C/I ratio [40]: 0.667; C/I ratio [41]: 0
CCC(C)n1nc(C)n(-c2ccc(N3CCN(c4ccc(OC[C@@H]5COC(Cn6cncn6)(c6ccc(Cl)cc6Cl)O5)cc4)CC3)cc2)c1=O (stereo not given in full)	>100	2	100	>100	>100	>100	>100	>100	>100	10	>100	>100	0	C/I ratio [42]: 1; C/I ratio [43]: 0
CCCn1nc(C)n(-c2ccc(N3CCN(c4ccc(OC[C@@H]5COC(Cn6cncn6)(c6ccc(Cl)cc6Cl)O5)cc4)CC3)cc2)c1=O (stereo not given in full)	>100		1	>100	>100	>100	100	100	>100	100	>100	>100		C/I ratio [44]: 1; C/I ratio [43]: 0
